CDK5 p35 inh: CDK5/p35 (human) kinase inhibition | Q00535+Q15078 | Recombinant CDK5/p35, ADP-Glo luminescence, 60 min | inhibition, % at 10 µM | actives 0.01% (n = 330,000);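 active means highest replicate inhibition of at least 50% and at least 75% of replicates reaching 50%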;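 further: plate controls were DMSO neutral control for no effect and GW8510 at 10 µM for full effect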
GSK3A inh: human GSK-3 alpha kinase inhibition; P49840; ADP-Glo luminescence, 60 min; inhibition, % at 10 µM; actives 0.1% (n = 320,000);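 active means more than half of replicates show inhibition above 20%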;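 further: GST-tagged GSK-3 alpha with peptide substrate and 25 µM ATP; 0% = DMSO neutral wells and 100% = GW8510 positive control wells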
STK33 kinase inh: human STK33 kinase inhibition; actives 0.073% (n = 320,000); inhibition, % at 10 µM; purified STK33, MBP phosphorylation, ADP-Glo luminescence;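 active means inhibition at or above 25%, using the most active replicate where run in duplicate; inactive means inhibition below 25%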
Target sequence (Q9BYT3 whole entry, looked up): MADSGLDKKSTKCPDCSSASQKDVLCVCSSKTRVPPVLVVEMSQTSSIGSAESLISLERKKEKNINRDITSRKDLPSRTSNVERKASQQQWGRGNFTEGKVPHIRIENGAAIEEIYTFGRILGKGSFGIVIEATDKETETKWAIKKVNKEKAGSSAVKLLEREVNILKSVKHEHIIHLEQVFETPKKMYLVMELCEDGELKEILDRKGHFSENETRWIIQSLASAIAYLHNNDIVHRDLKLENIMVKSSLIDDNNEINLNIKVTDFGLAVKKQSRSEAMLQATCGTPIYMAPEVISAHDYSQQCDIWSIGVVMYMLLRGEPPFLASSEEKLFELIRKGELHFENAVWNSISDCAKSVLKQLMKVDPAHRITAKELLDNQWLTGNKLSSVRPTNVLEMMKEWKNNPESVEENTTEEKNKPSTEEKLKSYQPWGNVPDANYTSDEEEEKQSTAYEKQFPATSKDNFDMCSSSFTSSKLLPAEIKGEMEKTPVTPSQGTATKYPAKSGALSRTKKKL
Dyrk1A ADPGlo: inhibitors of rat Dyrk1A kinase; Q63470; ADP-Glo luminescence, NFATc1 peptide; inhibition, % at 12.5 µM; actives 0.43% (n = 310,000); in the data active means inhibition above about 50%;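 further: plate controls were vehicle with enzyme for no effect and no enzyme for full effect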
GSK3beta inhib: inhibitors of human GSK3beta kinase; P49841; GST-GSK3beta kinase, ADP-Glo luminescence, 60 min; active compounds read low; activity score (negative = inhibition), % at 10 µM; actives 0.038% (n = 300,000);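 active means more than half of replicate wells score below -50%, meaning over 50% inhibition versus plate controls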;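 further: 0% = median DMSO wells and -100% = median GW8510 positive control wells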
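Test system – GST-tagged human GSK3beta kinase, cell-free · Incubation – 60 min enzyme reaction, room temperature · Signal – ADP-Glo luminescence · Also added – peptide substrate and ATP at 25 µM · Controls – DMSO neutral wells and GW8510 at 20 µM as positive · Buffer or medium – Tris/MgCl2 kinase buffer · Measure – Luminescence-derived activity versus plate DMSO and GW8510 wells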
Active calls of the source: *; · = not tested or not shown; ! = not active in a repeat. The full list was thinned out, with hits kept by preference.

SMILES | CDK5 p35 inh | GSK3A inh | STK33 kinase inh | Dyrk1A ADPGlo | GSK3beta inhib
CC(=O)Nc1nonc1NC(C)=O | 1.0 | -2.7 | -2.2 | -1.2 | 0.3
CN(C)Cc1ccccc1Sc1ccc2c(c1)CCCC2 | · | -0.5 | -0.4 | · | 5.0
CC(=O)Nc1cccc(NC(=O)COC(=O)CO/N=C(\C)c2ccc3c(c2)OCO3)c1 | 0.7 | 0.9 | 0.2 | -4.1 | -2.4
COc1cc(C2c3sc(=O)[nH]c3SC3C(=O)N(c4ccc(C)cc4)C(=O)C32)ccc1O (centres undefined) | 0.6 | 4.8 | 31.3* | 32.7 | 1.1
C#CCOCCOCCOCCNc1nc(N2CCN(C(=O)CCCCCCCCCCNC(=O)[C@H]([C@@H](C)CC)n3cc(CCCCN=C(N)N)nn3)CC2)nc(N2CCN(C(=O)CCCCCCCCCCNC(=O)[C@H](CCCCN)n3cc(C[C@@H](C)CC)nn3)CC2)n1 | · | 17.2 | 29.6* | · | ·
NC(=S)NN=CCn1cc([N+](=O)[O-])c(=O)[nH]c1=O | 0.4 | · | · | -2.0 | ·
O=C(O)c1cc2c(s1)-c1ccccc1CC2 | 1.4 | -1.6 | 1.3 | · | 3.1
CC(=C/c1ccco1)/C=N/NC(=O)c1nnn(-c2nonc2N)c1CN(C)C | 1.3 | 58.9* | -0.5 | -2.4 | 2.8
COc1cc(/C=C2\SC(=Nc3ccc(Cl)c(C(=O)O)c3)NC2=O)c(Br)c(Br)c1O | -3.8 | 22.1 | 35.1* | 65.0* | -15.0
COc1ccc(OC)c(C2NC(=O)N(C)C(C)=C2C(=O)OCc2ccccc2)c1 (centres undefined) | -0.8 | 0.7 | 1.3 | · | -3.1
COC(=O)c1nnn(-c2nonc2N)c1CSCCO | 1.4 | 67.1* | 1.3 | 24.7 | -73.7*
COc1ccc(/C=C/c2nc3ccccc3n2C)cc1 | 28.8 | 44.9 | 50.3* | 29.8 | -37.7
CC(=O)c1cc(O)c2ccccc2c1O | 3.9 | -3.2 | -1.1 | 62.2* | 1.0
Cc1ccccc1NC1=C/C(=N\S(=O)(=O)c2cccs2)c2ccccc2C1=O | 1.7 | · | 0.3 | 2.0 | -1.2
CC(C)CNc1nc(N)c([N+](=O)[O-])c(NCC2CCCO2)n1 (centres undefined) | -3.1 | 58.9* | 1.2 | -1.5 | -36.5
CC(C)(C)C1CCC(CN2CCC(CN3C(=O)C(=O)NC[C@@H]3Cc3ccccc3)CC2)CC1 (some centres undefined) | 0.2 | · | · | · | ·
CCN(CC)c1ccc(Nc2nc(N3CCOCC3)c3ccccc3n2)cc1 | -1.8 | 1.0 | 27.9* | 6.7 | -0.3
Cc1cccc(N=c2oc3cc(O)ccc3cc2C(N)=O)c1 | 0.7 | 55.8* | 19.1 | -5.6 | 0.4
NC(=O)CC(NC(=O)c1ccc(Br)cc1)c1ccc(N2CCN(c3ccccn3)CC2)c([N+](=O)[O-])c1 (centres undefined) | 1.4 | -2.5 | -0.7 | 2.9 | -6.6
CC(C)CCNc1nc(N)c([N+](=O)[O-])c(NCCO)n1 | 2.2 | 79.5* | 3.1 | · | -67.4*
COc1ccc(-c2nc(-c3ccccn3)no2)cc1 | 22.6 | 33.2 | 29.3* | 35.1 | -20.5
COc1ccc(CNC(=S)N2CCN(Cc3ccccc3)CC2)cc1 | -2.5 | -2.1 | -1.7 | -4.7 | 0.3
O=c1c(-c2ccccc2)c(-c2ccccc2)oc2cc(O)cc(O)c12 | 1.2 | 7.0 | -2.2 | 46.3 | -4.1
COCCCNc1nc(N)c([N+](=O)[O-])c(Nc2ccccc2OC)n1 | 0.9 | 74.0* | -0.1 | 15.7 | -47.7
COCCn1c(SCC(=O)Nc2ccc(Cl)cn2)nc2ccccc21 | 0.3 | 13.4 | -0.7 | -3.3 | -76.3*
SMILES | CDK5 p35 inh | GSK3A inh | STK33 kinase inh | Dyrk1A ADPGlo | GSK3beta inhib
O=C(NCCc1ccc(F)cc1)c1cc(-c2ccncc2)nc2ccccc12 | · | · | · | · | 0.1
CCN1C[C@@H]2[C@@H]3C(=O)N(C)C(=O)[C@@H]3[C@](C)(C(=O)OC)N2C1=NC | 1.1 | · | · | -1.8 | ·
CN1/C(=C/C=C(/C#N)C(N)=O)C(C)(C)c2ccccc21 | 3.5 | 63.3* | 3.5 | 10.6 | -35.1
Cc1cc(O)c(CN(C)C)c2c1C(=O)/C(=C/c1ccco1)O2 | 0.2 | 19.1 | 6.6 | 9.7 | -11.8
CCOc1cccc(-c2c(C(=O)N/N=C/c3ccncc3)nnn2-c2nonc2N)c1 | 3.0 | 48.3 | 2.0 | 60.0* | 4.6
Cc1nnc(NC(=O)CCC(=O)N2CCN(CCOc3cccc4ccccc34)CC2)s1 | · | -1.1 | -1.5 | · | -2.7
CC12CCC(C(=O)Nc3nccs3)(OC1=O)C2(C)C (centres undefined) | -0.7 | -2.7 | -1.4 | -1.4 | 1.6
CC(C)(C)C(=O)NC(=S)Nc1sc2c(c1C(N)=O)CCC2 | -1.5 | 68.6* | 1.8 | 3.9 | -5.0
CCc1c(O)nc(SCC(=O)Nc2nc3ccccc3s2)n(-c2ccccc2)c1=O | -1.2 | -3.6 | 3.4 | · | 0.6
CCOc1cccc(-c2c(C(=O)N/N=C(\C)c3ccncc3)nnn2-c2nonc2N)c1 | 3.1 | 68.7* | -0.2 | -0.2 | -20.5
